Assay results reported in ChEMBL document CHEMBL4014326, “Discovery of an Orally Bioavailable Benzimidazole Diacylglycerol Acyltransferase 1 (DGAT1) Inhibitor That Suppresses Body Weight Gain in Diet-Induced Obese Dogs and Postprandial Triglycerides in Humans” (J Med Chem, 2017).

Legend:
Salmonella typhimurium [1] = assay: Genotoxicity in histidine depleted Salmonella typhimurium TA100 assessed as increase in reverting mutations up to 1000 ug in absence of S9 metabolic activation by Ames test; type: toxicity; conditions: salmonella enterica subsp. enterica serovar typhimurium
[2] = Drug metabolism in rat hepatocytes assessed as [3H]-(2S,3S,4S,5R,6S)-3,4,5-trihydroxy-6-(3-(4-(6-(5-(4-methoxyphenyl)-1,3,4-oxadiazol-2-yl)-1H-benzo[d]imidazol-2-yl)-3,5-dimethylphenyl)-2,2-dimethylpropanoyloxy)tetrahydro-2H-pyran-2-carboxylic acid formation at 12.5 uM after 18 hrs; type: ADME, cell-based, Hepatocyte
How it was run: (§1)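 [3H]-labelled compound (12.5 µM) was incubated for 18 h with rat, dog, monkey or human hepatocytes, and metabolites were profiled.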

[3] = Efflux ratio of permeability across basolateral to apical side over apical to basolateral side in human Caco2 cells; type: ADME, cell-based; conditions: Caco-2
How it was run: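 Caco-2 monolayer permeability was measured in the A-B and B-A directions, and the efflux ratio was taken as B-A/A-B.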

[4] = target: T1, Diacylglycerol O-acyltransferase 2 (Homo sapiens, UniProt Q96PD7); assay: Inhibition of DGAT2 (unknown origin)
T1 sequence (Q96PD7 whole entry): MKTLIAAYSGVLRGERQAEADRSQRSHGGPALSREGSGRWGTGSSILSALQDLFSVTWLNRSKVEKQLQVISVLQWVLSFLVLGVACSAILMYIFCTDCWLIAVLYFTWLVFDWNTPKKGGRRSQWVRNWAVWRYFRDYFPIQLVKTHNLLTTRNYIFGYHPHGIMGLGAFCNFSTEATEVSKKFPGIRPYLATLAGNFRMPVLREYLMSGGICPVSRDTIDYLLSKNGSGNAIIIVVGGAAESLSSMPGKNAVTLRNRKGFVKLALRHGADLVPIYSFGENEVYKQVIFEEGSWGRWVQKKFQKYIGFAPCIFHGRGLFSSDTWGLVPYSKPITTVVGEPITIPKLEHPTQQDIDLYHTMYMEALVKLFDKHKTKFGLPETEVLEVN

[5] = Drug metabolism in human hepatocytes assessed as [3H]-3-(3,5-dimethyl-4-(6-(5-phenyl-1,3,4-oxadiazol-2-yl)-1H-benzo[d]imidazol-2-yl)phenyl)-2,2-dimethylpropanoic acid formation at 12.5 uM after 18 hrs; type: ADME, cell-based, Hepatocyte; how it was run: as §1
Salmonella typhimurium [6] = assay: Genotoxicity in histidine depleted Salmonella typhimurium TA98 assessed as increase in reverting mutations up to 1000 ug in absence of S9 metabolic activation by Ames test; type: toxicity; conditions: salmonella enterica subsp. enterica serovar typhimurium
[7] = Clearance in Sprague-Dawley rat at 1 mg/kg, iv by LC/MS/MS analysis; type: ADME, organism-based; conditions: in vivo
How it was run: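 Male Sprague-Dawley rats, 200-300 g, dosed iv (n = 2) or po (n = 3) as solutions in NMP/PG or PEG400/ETPGS vehicles. Blood was taken from a jugular vein catheter at 0.083 (iv only), 0.25, 0.5, 1, 2, 4, 6 and 8 h into EDTA tubes, and plasma was analysed by LC-MS/MS. Values are means ± SD.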

Salmonella typhimurium [8] = assay: Genotoxicity in histidine depleted Salmonella typhimurium TA100 assessed as increase in reverting mutations up to 1000 ug in presence of S9 metabolic activation by Ames test; type: toxicity; conditions: salmonella enterica subsp. enterica serovar typhimurium

In the case of `COc1ccc(-c2nnc(-c3ccc4nc(-c5c(C)cc(CC(C)(C)C(=O)O)cc5C)[nH]c4c3)o2)cc1`, the Activity (Salmonella typhimurium [1]) is reported as “Non-Toxic”, the Drug metabolism [2] is reported as “Metabolite_Detected” and the efflux ratio [3] is reported as 2.4. The IC50 [4] was over 10 µM, the Drug metabolism [5] was “Metabolite_Detected” and the Activity (Salmonella typhimurium [6]) was “Non-Toxic”. For the same molecule, the clearance [7] was 9.5 mL/min/kg and the Activity (Salmonella typhimurium [8]) was “Non-Toxic”.
